Holding throughout (type): functional
In assay [1] the test system is Providencia rettgeri. Nature of the assay: Minimum inhibitory concentration was measured against Proteus rettgeri A 21615.
Assay [2] deals with Providencia rettgeri. Nature of the assay: Minimum inhibitory concentration was measured against Proteus rettgeri A 9637, in combination with Kanamycin A at specified concentration. In a few lines: (§1)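 The value is the minimum inhibitory concentration of kanamycin A, in µg/mL, against the listed strain. Strains are designated by their inactivating enzyme, e.g. aminoglycoside 3'-phosphotransferase II producers.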

For assay [3], the system named is Providencia rettgeri. Nature of the assay: Minimum inhibitory concentration was measured against Proteus rettgeri A 21615, in combination with Kanamycin A at specified concentration. In a few lines: as §1
Assay [4] relates to Pseudomonas aeruginosa. The assay can be described thus: Minimum inhibitory concentration was measured against Pseudomonas aeruginosa A 20653, in combination with Kanamycin A at 8 ug/mL concentration. In a few lines: as §1
Assay [5] deals with Providencia rettgeri. Nature of the assay: Minimum inhibitory concentration was measured against Proteus rettgeri A 21615, in combination with Kanamycin A at 8 ug/mL concentration. In a few lines:
as §1

Assay [6] concerns Escherichia coli. Nature of the assay: Minimum inhibitory concentration was measured against Escherichia coli A 9632, in combination with Kanamycin A at 8 ug/mL concentration. In a few lines: as §1
In assay [7] the test system is Pseudomonas aeruginosa. The assay can be described thus: Minimum inhibitory concentration was measured against Pseudomonas aeruginosa A 20653 in combination with Kanamycin A at specified concentration. In a few lines:
as §1

Assay [8] deals with Pseudomonas aeruginosa. The assay can be described thus: Minimum inhibitory concentration was measured against Pseudomonas aeruginosa A 20357, in combination with Kanamycin A at specified concentration. In a few lines:
as §1

Assay [9] has as its system Pseudomonas aeruginosa. The assay can be described thus: Minimum inhibitory concentration was measured against Pseudomonas aeruginosa A 20653.
Assay [10] deals with Providencia rettgeri. Nature of the assay: Minimum inhibitory concentration was measured against Proteus rettgeri A 9637, in combination with Kanamycin A at 8 ug/mL concentration. In a few lines:
as §1

Assay [11] relates to Escherichia coli. Nature of the assay: Minimum inhibitory concentration was measured against Escherichia coli A 9632, in combination with Kanamycin A at specified concentration. In a few lines:
as §1

In assay [12] the test system is Escherichia coli. The assay can be described thus: Minimum inhibitory concentration was measured against Escherichia coli A 20665, in combination with Kanamycin A at 8 ug/mL concentration. In a few lines: as §1
Assay [13] has as its system Escherichia coli. The assay can be described thus: Minimum inhibitory concentration was measured against Escherichia coli A 9632.
The subject of assay [14] is Escherichia coli. The assay can be described thus: Minimum inhibitory concentration was measured against Escherichia coli A 20665.
Assay [15] concerns Pseudomonas aeruginosa. The assay can be described thus: Minimum inhibitory concentration was measured against Pseudomonas aeruginosa A 20357.
Assay [16] has as its system Providencia rettgeri. Nature of the assay: Minimum inhibitory concentration was measured against Proteus rettgeri A 9637.
In assay [17] the test system is Escherichia coli. Nature of the assay: Minimum inhibitory concentration was measured against Escherichia coli A 20507, in combination with Kanamycin A at specified concentration. In a few lines: as §1
Assay [18] has as its system Escherichia coli. The assay can be described thus: Minimum inhibitory concentration was measured against Escherichia coli A 20507.
Assay [19] concerns Pseudomonas aeruginosa. Nature of the assay: Minimum inhibitory concentration was measured against Pseudomonas aeruginosa A 20357, in combination with Kanamycin A at 8 ug/mL concentration. In a few lines: as §1
In assay [20] the test system is Escherichia coli. Nature of the assay: Minimum inhibitory concentration was measured against Escherichia coli A 20665, in combination with Kanamycin A at specified concentration. In a few lines:
as §1

For assay [21], the system named is Escherichia coli. Nature of the assay: Minimum inhibitory concentration was measured against Escherichia coli A 20507, in combination with Kanamycin A at 8 ug/mL concentration. In a few lines: as §1
Assay [22] concerns Pseudomonas aeruginosa. Nature of the assay: Minimum inhibitory concentration was measured against Pseudomonas aeruginosa A 20653 in combination with Kanamycin A at 32 ug/mL concentration. In a few lines: (§2)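 Kanamycin A was serially diluted in Mueller-Hinton broth with each epimino derivative held at a fixed 32 µg/mL (8 µg/mL also run). The value is the minimum inhibitory concentration of kanamycin A in the combination against Bristol-numbered strains, read for lowering of kanamycin A MIC in resistant strains.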

Assay [23] concerns Escherichia coli. The assay can be described thus: Minimum inhibitory concentration was measured against Escherichia coli A 20665, in combination with Kanamycin A at 32 ug/mL concentration. In a few lines: as §2
The subject of assay [24] is Providencia rettgeri. The assay can be described thus: Minimum inhibitory concentration was measured against Proteus rettgeri A 21615, in combination with Kanamycin A at 32 ug/mL concentration. In a few lines: as §2
Assay [25] concerns Pseudomonas aeruginosa. The assay can be described thus: Minimum inhibitory concentration was measured against Pseudomonas aeruginosa A 20357, in combination with Kanamycin A at 32 ug/mL concentration. In a few lines: as §2
Assay [26] relates to Providencia rettgeri. The assay can be described thus: Minimum inhibitory concentration was measured against Proteus rettgeri A 9637, in combination with Kanamycin A at 32 ug/mL concentration. In a few lines: as §2
Assay [27] relates to Escherichia coli. The assay can be described thus: Minimum inhibitory concentration was measured against Escherichia coli A 20507, in combination with Kanamycin A at 32 ug/mL concentration. In a few lines:
as §2

By MIC is commonly meant the lowest concentration found to suppress growth.

SMILES strings stand for the structures. ≈ marks a conversion by molar mass, not a printed value.

Take `NCC1OC(OC2C(N)CC(N)C(OC3OC(CO)C(O)C4NC34)C2O)C(N)C(O)C1O` (stereo unspecified): the MIC in assay [1] is above 125 µg/mL; in [2], 0.5 µg/mL; in assay [3] it was 63 µg/mL; in assay [4] it was above 125 µg/mL; in assay [5], 63 µg/mL; in assay [6], 1 µg/mL. For the same compound, the minimum inhibitory concentration (MIC) in assay [7] was above 125 µg/mL; in [8], 4 µg/mL; in [9] it was above 125 µg/mL; in [10], 0.5 µg/mL; in assay [11], 1 µg/mL; in assay [12], above 125 µg/mL. For the same compound, the MIC in assay [13] was 63 µg/mL (≈ 135 µM); in assay [14], above 125 µg/mL; in assay [15] it was above 125 µg/mL; in assay [16] it was above 125 µg/mL; in assay [17] it was 125 µg/mL; in assay [18] it was above 125 µg/mL. Besides, the minimum inhibitory concentration (MIC) in [19] was 4 µg/mL; in [20] it was above 125 µg/mL; in assay [21], 125 µg/mL.

Take `NCC1OC(OC2C(NC(=O)OCc3ccccc3)CC(N)C(O)C2O)C(N)C(O)C1O` (stereo unspecified): the minimum inhibitory concentration (MIC) in assay [1] is above 125 µg/mL; in [22] it was above 125 µg/mL; in [4], above 125 µg/mL; in [5] it was 125 µg/mL; in assay [6], 2 µg/mL; in [23], above 125 µg/mL. Also, the MIC in assay [24] is 125 µg/mL; in assay [9] it was above 125 µg/mL; in assay [10] it was 1 µg/mL; in [25] it was 4 µg/mL; in assay [12], above 125 µg/mL; in [13] it was above 125 µg/mL. Besides, the minimal inhibitory concentration (MIC) is above 125 µg/mL in [14]; above 125 µg/mL in [15]; above 125 µg/mL in assay [16]; above 125 µg/mL in [18]; 4 µg/mL in assay [19]; 1 µg/mL in assay [26]. The MIC in assay [27] and in [21] was 125 µg/mL throughout.

Take `NCC1OC(OC2C(N)CC(N)C(OC3OC(CO)C(O)C(N)C3O)C2O)C2NC2C1O` (stereo unspecified): the MIC is above 125 µg/mL in assay [1]; 0.5 µg/mL in assay [2]; 125 µg/mL in assay [3]; above 125 µg/mL in assay [4]; 125 µg/mL in [5]; 0.25 µg/mL in assay [6]. Further, the minimal inhibitory concentration (MIC) is above 125 µg/mL in assay [7]; 4 µg/mL in assay [8]; 125 µg/mL (≈ 269 µM) in [9]; 0.5 µg/mL in assay [10]; above 125 µg/mL in [12]; 8 µg/mL (≈ 17.2 µM) in assay [13]. For the same compound, the MIC was 125 µg/mL (≈ 269 µM) in assay [14]; 125 µg/mL (≈ 269 µM) in assay [15]; 16 µg/mL (≈ 34.4 µM) in assay [16]; 125 µg/mL in [17]; 125 µg/mL (≈ 269 µM) in assay [18]; 4 µg/mL in assay [19]. In addition, the MIC was above 125 µg/mL in assay [20] and 125 µg/mL in assay [21].

Take `NCC1OC(OC2C(N)CC(N)C(O)C2O)C2NC2C1O` (stereo unspecified): the figures for the MIC in assay [17], in assay [18] and in assay [21] were 32 µg/mL, above 125 µg/mL and 63 µg/mL, respectively.

With `NCC1OC(OC2C(NC(=O)OCc3ccccc3)CC(N)C(O)C2OC2O[C@H](CO)[C@@H](O)[C@H]2O)C2NC2C1O` (stereo partly specified), the MIC in assay [1] is above 125 µg/mL; in assay [2], 0.5 µg/mL; in [3] it was 125 µg/mL; in assay [4] it was above 125 µg/mL; in [5], 125 µg/mL; in assay [6], 1 µg/mL. For the same compound, the minimum inhibitory concentration (MIC) was above 125 µg/mL in assay [7]; 4 µg/mL in assay [8]; above 125 µg/mL in assay [9]; 0.5 µg/mL in assay [10]; 1 µg/mL in assay [11]; above 125 µg/mL in assay [12]. The MIC in assay [13] is above 125 µg/mL; in assay [14], above 125 µg/mL; in [15] it was above 125 µg/mL; in assay [16], above 125 µg/mL; in [17], 63 µg/mL; in [18], above 125 µg/mL. Moreover, the minimum inhibitory concentration (MIC) in [19] was 4 µg/mL; in assay [20] it was above 125 µg/mL; in assay [21] it was 125 µg/mL.

For the compound `NC[C@H]1O[C@H](O[C@H]2[C@H](O)[C@@H](O[C@H]3O[C@H](CO)[C@@H](O)[C@H](N)[C@H]3O)[C@H](N)C[C@@H]2N)[C@H](O)[C@@H](O)[C@@H]1O` [KANAMYCIN], the MIC in assay [1] is 125 µg/mL (≈ 258 µM); in [9], above 125 µg/mL; in [13] it was 2 µg/mL (≈ 4.13 µM); in assay [14] it was above 125 µg/mL; in assay [16] it was at most 0.25 µg/mL; in assay [18], above 125 µg/mL.

`NCC1OC(OC2C(NC(=O)OCc3ccccc3)CC(N)C(O)C2O)C2NC2C1O` (stereo unspecified): the MIC in assay [1] was above 125 µg/mL; in assay [3] it was 63 µg/mL; in assay [4] it was above 125 µg/mL; in assay [5] it was above 125 µg/mL; in [7], above 125 µg/mL; in assay [9], above 125 µg/mL. Besides, the MIC in [12] is above 125 µg/mL; in assay [13] it was 125 µg/mL (≈ 285 µM); in [14], 125 µg/mL (≈ 285 µM); in assay [15] it was above 125 µg/mL; in assay [16], above 125 µg/mL; in [17], 63 µg/mL. Moreover, the MIC in assay [18], in [20] and in [21] was above 125 µg/mL each time.

The record behind these values is ChEMBL document CHEMBL1121523, “Aminoglycoside antibiotics. 3. Epimino derivatives of neamine, ribostamycin, and kanamycin B” (1980).
